Laboratory results from ChEMBL document CHEMBL4000223, “Evaluation of substituted ebselen derivatives as potential trypanocidal agents” (Bioorg Med Chem Lett, 2017).

What was measured:
Trypanosoma brucei [1] = experiment: Antitrypanosomal activity against Trypanosoma brucei 427 bloodstream forms at 10 uM after 72 hrs by CellTiter-Blue fluorescence assay; type: functional; settings: Trypanosoma brucei, 427, 72 h
Summary of the method: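 Single-concentration growth screen of bloodstream-form cultures, run in triplicate. Percent inhibition was calculated against growth of parasites given DMSO vehicle on the same plate, which served as the negative control. EbS at the same concentration was included in each assay as a positive control.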

Trypanosoma brucei [2] = experiment: Antitrypanosomal activity against Trypanosoma brucei 427 bloodstream forms after 72 hrs by CellTiter-Blue fluorescence assay; type: functional; settings: Trypanosoma brucei, 427, 72 h
Summary of the method: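 Bloodstream-form cultures were run as triplicate dose-response series to derive 50% effective concentrations. Compounds were taken to this stage only if they gave more than 50% growth inhibition in the single-concentration screen. DMSO vehicle served as the negative control, and EbS was included as a positive control in each assay.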

Trypanosoma brucei [3] = experiment: Inhibition of recombinant Trypanosoma brucei His6-tagged HK1 expressed in Escherichia coli M15(pREP) harboring pQE30 at 10 uM using glucose as substrate by spectrophotometric based glucose 6-phosphate dehydrogenase enzyme coupled assay
Summary of the method: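 Purified recombinant TbHK1 incubated with the compound at a single fixed screening concentration, after which enzyme activity was scored. Percent inhibition is recorded relative to uninhibited enzyme.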

[4] = Inhibition of recombinant Trypanosoma brucei His6-tagged HK1 expressed in Escherichia coli M15(pREP) harboring pQE30 using glucose as substrate by spectrophotometric based glucose 6-phosphate dehydrogenase enzyme coupled assay
[5] = Inhibition of recombinant Trypanosoma brucei HK1 expressed in Escherichia coli or yeast using glucose as substrate by spectrophotometric based glucose 6-phosphate dehydrogenase enzyme coupled assay
[6] = Inhibition of recombinant Trypanosoma brucei His6-tagged HK1 expressed in Escherichia coli M15(pREP) harboring pQE30 using glucose as substrate after 2 hrs by spectrophotometric based glucose 6-phosphate dehydrogenase enzyme coupled assay
Trypanosoma brucei [7] = experiment: Antitrypanosomal activity against Trypanosoma brucei bloodstream forms after 72 hrs by CellTiter-Blue fluorescence assay; type: functional
Summary of the method: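 Bloodstream-form T. brucei cultures assayed in triplicate, with DMSO vehicle as negative control and a reference ebselen analogue as positive control on each plate. Growth inhibition is calculated against the DMSO controls of the same plate. Compounds giving over 50% inhibition in the single-concentration screen went on to triplicate dose-response curves to derive 50% effective concentrations.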

Row | Compound | inhibition at 10 µM (Trypanosoma brucei [1]) | EC50 (Trypanosoma brucei [2]) | inhibition (Trypanosoma brucei [3]) | IC50 [4] | IC50 [5] | IC50 [6] | EC50 (Trypanosoma brucei [7])
1 | COC(=O)c1ccc(-n2[se]c3ccccc3c2=O)cc1 | 38.6% | 13 µM | 79% | 3.16 µM | – | – | –
2 | COC(=O)c1cccc(-n2sc3ccccc3c2=O)c1 | 8.8% | > 10 µM | 1.7% | > 10 µM | – | – | –
3 | CC(C)C[C@@H](NC(=O)[C@@H](CCCCN)NC(=O)[C@@H](C)NC(=O)CNC(=O)CNC(=O)Cn1sc2ccccc2c1=O)C(=O)O | 28% | > 10 µM | 3.7% | > 10 µM | – | – | –
4 | O=C(O)c1cccc2c(=O)n(-c3ccccc3)[se]c12 | 0% | > 10 µM | 0% | > 10 µM | – | – | –
5 | O=C(O)c1nn(Cc2ccc(Cl)cc2Cl)c2ccccc12 [LONIDAMINE] | – | – | – | – | 850 µM | – | –
6 | CC(C)C[C@@H](NC(=O)[C@@H](CCCCN)NC(=O)[C@@H](C)NC(=O)CNC(=O)CNC(=O)c1cccc(-n2[se]c3ccccc3c2=O)c1)C(=O)O | 28.4% | > 10 µM | 0% | > 10 µM | – | – | –
7 | CC(C)C[C@H](NC(=O)[C@H](CCCCN)NC(=O)[C@H](C)NC(=O)CCOCCOCCNC(=O)c1ccc(-n2sc3ccccc3c2=O)cc1)C(=O)O | 35.4% | > 10 µM | 0% | > 10 µM | – | – | –
8 | CC(C)C[C@@H](NC(=O)[C@@H](CCCCN)NC(=O)[C@@H](C)NC(=O)CNC(=O)CNC(=O)c1cccc2c(=O)n(-c3ccccc3)sc12)C(=O)O | 0% | > 10 µM | 0% | > 10 µM | – | – | –
9 | O=C(O)c1cccc(-n2sc3ccccc3c2=O)c1 | 15.8% | > 10 µM | 0% | > 10 µM | – | – | –
10 | O=C(O)c1cccc(-n2[se]c3ccccc3c2=O)c1 | 0% | > 10 µM | 18.5% | > 10 µM | – | – | –
11 | O=C(O)c1ccc(-n2sc3ccccc3c2=O)cc1 | 0% | > 10 µM | 0% | > 10 µM | – | – | –
12 | COC(=O)Cn1[se]c2ccccc2c1=O | 0% | > 10 µM | 0% | > 10 µM | – | – | –
13 | COC(=O)c1cccc2c(=O)n(-c3ccccc3)[se]c12 | 55.6% | 10 µM | 2.7% | > 10 µM | – | – | –
14 | O=c1c2ccccc2sn1-c1ccccc1 | – | – | – | – | – | 2 µM | 0.03 µM
15 | O=C(O)c1ccc(-n2[se]c3ccccc3c2=O)cc1 | 12% | > 10 µM | 17.2% | > 10 µM | – | – | –
16 | COC(=O)Cn1sc2ccccc2c1=O | 98.3% | 0.28 µM | 12.8% | > 10 µM | – | – | –
17 | CC(C)C[C@H](NC(=O)[C@H](CCCCN)NC(=O)[C@H](C)NC(=O)CCOCCOCCNC(=O)c1ccc(-n2[se]c3ccccc3c2=O)cc1)C(=O)O | 25% | > 10 µM | 0% | > 10 µM | – | – | –
18 | CC(C)C[C@@H](NC(=O)[C@@H](CCCCN)NC(=O)[C@@H](C)NC(=O)CNC(=O)CNC(=O)c1ccc(-n2[se]c3ccccc3c2=O)cc1)C(=O)O | 44.1% | > 10 µM | 0% | > 10 µM | – | – | –
19 | CC(C)C[C@@H](NC(=O)[C@@H](CCCCN)NC(=O)[C@@H](C)NC(=O)CNC(=O)CNC(=O)c1cccc(-n2sc3ccccc3c2=O)c1)C(=O)O | 0% | > 10 µM | 0% | > 10 µM | – | – | –
20 | O=C(O)c1cccc2c(=O)n(-c3ccccc3)sc12 | 10.9% | > 10 µM | 0% | > 10 µM | – | – | –
21 | O=C(O)Cn1sc2ccccc2c1=O | 77.6% | 7.2 µM | 0.87% | > 10 µM | – | – | –
22 | O=C(O)Cn1[se]c2ccccc2c1=O | 0% | > 10 µM | 0% | > 10 µM | – | – | –
23 | O=c1c2ccccc2[se]n1-c1ccccc1 [EBSELEN] | – | – | – | – | – | 0.05 µM | 2.9 µM
24 | CC(C)C[C@@H](NC(=O)[C@@H](CCCCN)NC(=O)[C@@H](C)NC(=O)CNC(=O)CNC(=O)c1cccc2c(=O)n(-c3ccccc3)[se]c12)C(=O)O | 0% | > 10 µM | 0% | > 10 µM | – | – | –
25 | COC(=O)c1ccc(-n2sc3ccccc3c2=O)cc1 | 66.5% | 3.8 µM | 22.8% | > 10 µM | – | – | –
26 | CC(C)C[C@@H](NC(=O)[C@@H](CCCCN)NC(=O)[C@@H](C)NC(=O)CNC(=O)CNC(=O)c1ccc(-n2sc3ccccc3c2=O)cc1)C(=O)O | 26.4% | > 10 µM | 10.4% | > 10 µM | – | – | –
27 | COC(=O)c1cccc2c(=O)n(-c3ccccc3)sc12 | 52.5% | 10 µM | 18% | > 10 µM | – | – | –
28 | CC(C)C[C@@H](NC(=O)[C@@H](CCCCN)NC(=O)[C@@H](C)NC(=O)CNC(=O)CNC(=O)Cn1[se]c2ccccc2c1=O)C(=O)O | 34.4% | > 10 µM | 1.7% | > 10 µM | – | – | –
29 | COC(=O)c1cccc(-n2[se]c3ccccc3c2=O)c1 | 18% | > 10 µM | 0% | > 10 µM | – | – | –
